Laboratory results as given in ChEMBL document CHEMBL3259728, “Design, synthesis and biological evaluation of some novel substituted quinazolines as antitumor agents” (2014).

test system: CCRF-CEM; experiment: Growth inhibition of human CCRF-CEM cells at 10 uM after 48 hrs by SRB assay; assay type: functional; details: read-out: GI
Outline: (§1)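 NCI primary one-dose screen. A single concentration of 10^-5 M was added to the cell culture, followed by 48 h incubation and an SRB protein-dye endpoint read spectrophotometrically. Results are growth percentage relative to untreated control cells, reported as % growth inhibition.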

SMILES	inhibition of growth at 10 µM [%]
Cc1ccc(C(=O)Nc2ccc(Cl)cc2C(=O)NCc2ccccc2)cc1	27
Cc1ccc(C(=O)Nc2ccc(Cl)cc2C(=O)Nc2ccccn2)cc1	29
Cc1ccc(-c2nc3ccc(Cl)cc3c(=O)n2NC(=O)CN)cc1	14
Cc1ccc(-c2nc3ccc(Cl)cc3c(=O)n2NC(=O)CNN)cc1	< 10

test system: A549; experiment: Growth inhibition of human A549 cells at 10 uM after 48 hrs by SRB assay; assay type: functional; details: A549, 48 h, read-out: GI; outline: as §1

SMILES	inhibition of growth at 10 µM [%]
Cc1ccc(C(=O)Nc2ccc(Cl)cc2C(=O)NCc2ccccc2)cc1	15
Cc1ccc(C(=O)Nc2ccc(Cl)cc2C(=O)Nc2ccccn2)cc1	13
Cc1ccc(-c2nc3ccc(Cl)cc3c(=O)n2NC(=O)CN)cc1	< 10
Cc1ccc(-c2nc3ccc(Cl)cc3c(=O)n2NC(=O)CNN)cc1	23

test system: SK-OV-3; experiment: Growth inhibition of human SKOV3 cells at 10 uM after 48 hrs by SRB assay; assay type: functional; details: SK-OV-3, 48 h, read-out: GI
Outline: (§2)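 NCI-60 primary one-dose screen run at the US NCI, with human tumour lines from nine cancer types. Compound added once at 10^-5 M, followed by 48 h incubation. End point was sulforhodamine B protein staining read spectrophotometrically. Result given as percent growth of treated cells against untreated controls, reported as % growth inhibition.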

SMILES	inhibition of growth at 10 µM [%]
Cc1ccc(C(=O)Nc2ccc(Cl)cc2C(=O)NCc2ccccc2)cc1	< 10
Cc1ccc(C(=O)Nc2ccc(Cl)cc2C(=O)Nc2ccccn2)cc1	< 10
Cc1ccc(-c2nc3ccc(Cl)cc3c(=O)n2NC(=O)CN)cc1	< 10
Cc1ccc(-c2nc3ccc(Cl)cc3c(=O)n2NC(=O)CNN)cc1	84

test system: MDA-MB-435; experiment: Growth inhibition of human MDA-MB-435 cells at 10 uM after 48 hrs by SRB assay; assay type: functional; details: MDA-MB-435, 48 h, read-out: GI; outline: as §2

SMILES	inhibition of growth at 10 µM [%]
Cc1ccc(C(=O)Nc2ccc(Cl)cc2C(=O)NCc2ccccc2)cc1	98
Cc1ccc(C(=O)Nc2ccc(Cl)cc2C(=O)Nc2ccccn2)cc1	19
Cc1ccc(-c2nc3ccc(Cl)cc3c(=O)n2NC(=O)CN)cc1	< 10
Cc1ccc(-c2nc3ccc(Cl)cc3c(=O)n2NC(=O)CNN)cc1	< 10

test system: SW-620; experiment: Growth inhibition of human SW620 cells at 10 uM after 48 hrs by SRB assay; assay type: functional; details: SW-620, 48 h, read-out: GI; outline: as §2

SMILES	inhibition of growth at 10 µM [%]
Cc1ccc(C(=O)Nc2ccc(Cl)cc2C(=O)NCc2ccccc2)cc1	42
Cc1ccc(C(=O)Nc2ccc(Cl)cc2C(=O)Nc2ccccn2)cc1	< 10
Cc1ccc(-c2nc3ccc(Cl)cc3c(=O)n2NC(=O)CN)cc1	< 10
Cc1ccc(-c2nc3ccc(Cl)cc3c(=O)n2NC(=O)CNN)cc1	28

test system: not listed separately; experiment: Growth inhibition of human OVCAR3 cells at 10 uM after 48 hrs by SRB assay; assay type: functional; details: OVCAR-3, 48 h, read-out: GI; outline: as §2

SMILES	inhibition of growth at 10 µM [%]
Cc1ccc(C(=O)Nc2ccc(Cl)cc2C(=O)NCc2ccccc2)cc1	< 10
Cc1ccc(C(=O)Nc2ccc(Cl)cc2C(=O)Nc2ccccn2)cc1	12
Cc1ccc(-c2nc3ccc(Cl)cc3c(=O)n2NC(=O)CN)cc1	< 10
Cc1ccc(-c2nc3ccc(Cl)cc3c(=O)n2NC(=O)CNN)cc1	45

test system: SK-MEL-28; experiment: Growth inhibition of human SK-MEL-28 cells at 10 uM after 48 hrs by SRB assay; assay type: functional; details: SK-MEL-28, 48 h, read-out: GI; outline: as §2

SMILES	inhibition of growth at 10 µM [%]
Cc1ccc(C(=O)Nc2ccc(Cl)cc2C(=O)NCc2ccccc2)cc1	17
Cc1ccc(C(=O)Nc2ccc(Cl)cc2C(=O)Nc2ccccn2)cc1	< 10
Cc1ccc(-c2nc3ccc(Cl)cc3c(=O)n2NC(=O)CN)cc1	< 10
Cc1ccc(-c2nc3ccc(Cl)cc3c(=O)n2NC(=O)CNN)cc1	23

test system: A498; experiment: Growth inhibition of human A498 cells at 10 uM after 48 hrs by SRB assay; assay type: functional; details: A498, 48 h, read-out: GI; outline: as §1

SMILES	inhibition of growth at 10 µM [%]
Cc1ccc(C(=O)Nc2ccc(Cl)cc2C(=O)NCc2ccccc2)cc1	21
Cc1ccc(C(=O)Nc2ccc(Cl)cc2C(=O)Nc2ccccn2)cc1	39
Cc1ccc(-c2nc3ccc(Cl)cc3c(=O)n2NC(=O)CNN)cc1	46

test system: not listed separately; experiment: Growth inhibition of human OVCAR5 cells at 10 uM after 48 hrs by SRB assay; assay type: functional; details: OVCAR-5, 48 h, read-out: GI; outline: as §2

SMILES	inhibition of growth at 10 µM [%]
Cc1ccc(C(=O)Nc2ccc(Cl)cc2C(=O)NCc2ccccc2)cc1	< 10
Cc1ccc(C(=O)Nc2ccc(Cl)cc2C(=O)Nc2ccccn2)cc1	< 10
Cc1ccc(-c2nc3ccc(Cl)cc3c(=O)n2NC(=O)CN)cc1	11
Cc1ccc(-c2nc3ccc(Cl)cc3c(=O)n2NC(=O)CNN)cc1	18

test system: KM12; experiment: Growth inhibition of human KM12 cells at 10 uM after 48 hrs by SRB assay; assay type: functional; details: KM12, 48 h, read-out: GI; outline: as §2

SMILES	inhibition of growth at 10 µM [%]
Cc1ccc(C(=O)Nc2ccc(Cl)cc2C(=O)NCc2ccccc2)cc1	40
Cc1ccc(C(=O)Nc2ccc(Cl)cc2C(=O)Nc2ccccn2)cc1	11
Cc1ccc(-c2nc3ccc(Cl)cc3c(=O)n2NC(=O)CN)cc1	< 10
Cc1ccc(-c2nc3ccc(Cl)cc3c(=O)n2NC(=O)CNN)cc1	21

test system: MCF7; experiment: Growth inhibition of human MCF7 cells at 10 uM after 48 hrs by SRB assay; assay type: functional; details: MCF7, 48 h, read-out: GI; outline: as §2

SMILES	inhibition of growth at 10 µM [%]
Cc1ccc(C(=O)Nc2ccc(Cl)cc2C(=O)NCc2ccccc2)cc1	47
Cc1ccc(C(=O)Nc2ccc(Cl)cc2C(=O)Nc2ccccn2)cc1	19
Cc1ccc(-c2nc3ccc(Cl)cc3c(=O)n2NC(=O)CN)cc1	12
Cc1ccc(-c2nc3ccc(Cl)cc3c(=O)n2NC(=O)CNN)cc1	22

test system: not listed separately; experiment: Growth inhibition of human HOP92 cells at 10 uM after 48 hrs by SRB assay; assay type: functional; details: HOP-92, 48 h, read-out: GI; outline: as §2

SMILES	inhibition of growth at 10 µM [%]
Cc1ccc(C(=O)Nc2ccc(Cl)cc2C(=O)NCc2ccccc2)cc1	< 10
Cc1ccc(C(=O)Nc2ccc(Cl)cc2C(=O)Nc2ccccn2)cc1	< 10
Cc1ccc(-c2nc3ccc(Cl)cc3c(=O)n2NC(=O)CN)cc1	< 10

test system: M14; experiment: Growth inhibition of human M14 cells at 10 uM after 48 hrs by SRB assay; assay type: functional; details: M14, 48 h, read-out: GI; outline: as §2

SMILES	inhibition of growth at 10 µM [%]
Cc1ccc(C(=O)Nc2ccc(Cl)cc2C(=O)NCc2ccccc2)cc1	26
Cc1ccc(C(=O)Nc2ccc(Cl)cc2C(=O)Nc2ccccn2)cc1	< 10
Cc1ccc(-c2nc3ccc(Cl)cc3c(=O)n2NC(=O)CN)cc1	11
Cc1ccc(-c2nc3ccc(Cl)cc3c(=O)n2NC(=O)CNN)cc1	17

test system: HL-60(TB); experiment: Growth inhibition of human HL-60(TB) cells at 10 uM after 48 hrs by SRB assay; assay type: functional; details: HL-60, 48 h, read-out: GI
Outline: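 NCI 60-cell-line primary screen: compound added at single concentration 10^-5 M, cultures incubated 48 h; end point by sulforhodamine B protein staining read spectrophotometrically; result given as growth percentage of treated versus untreated control cells, reported as % growth inhibition.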

SMILES	inhibition of growth at 10 µM [%]
Cc1ccc(C(=O)Nc2ccc(Cl)cc2C(=O)NCc2ccccc2)cc1	49
Cc1ccc(C(=O)Nc2ccc(Cl)cc2C(=O)Nc2ccccn2)cc1	16
Cc1ccc(-c2nc3ccc(Cl)cc3c(=O)n2NC(=O)CN)cc1	< 10
Cc1ccc(-c2nc3ccc(Cl)cc3c(=O)n2NC(=O)CNN)cc1	12

test system: CAKI-1; experiment: Growth inhibition of human CAKI-1 cells at 10 uM after 48 hrs by SRB assay; assay type: functional; details: CAKI-1, 48 h, read-out: GI; outline: as §1

SMILES	inhibition of growth at 10 µM [%]
Cc1ccc(C(=O)Nc2ccc(Cl)cc2C(=O)NCc2ccccc2)cc1	23
Cc1ccc(C(=O)Nc2ccc(Cl)cc2C(=O)Nc2ccccn2)cc1	20
Cc1ccc(-c2nc3ccc(Cl)cc3c(=O)n2NC(=O)CN)cc1	14
Cc1ccc(-c2nc3ccc(Cl)cc3c(=O)n2NC(=O)CNN)cc1	35

test system: not listed separately; experiment: Growth inhibition of human UO31 cells at 10 uM after 48 hrs by SRB assay; assay type: functional; details: UO-31, 48 h, read-out: GI; outline: as §2

SMILES	inhibition of growth at 10 µM [%]
Cc1ccc(C(=O)Nc2ccc(Cl)cc2C(=O)NCc2ccccc2)cc1	24
Cc1ccc(C(=O)Nc2ccc(Cl)cc2C(=O)Nc2ccccn2)cc1	13
Cc1ccc(-c2nc3ccc(Cl)cc3c(=O)n2NC(=O)CN)cc1	11
Cc1ccc(-c2nc3ccc(Cl)cc3c(=O)n2NC(=O)CNN)cc1	25

test system: not listed separately; experiment: Growth inhibition of human Hs578T cells at 10 uM after 48 hrs by SRB assay; assay type: functional; details: Hs-578T, read-out: GI; outline: as §2

SMILES	inhibition of growth at 10 µM [%]
Cc1ccc(C(=O)Nc2ccc(Cl)cc2C(=O)NCc2ccccc2)cc1	21
Cc1ccc(C(=O)Nc2ccc(Cl)cc2C(=O)Nc2ccccn2)cc1	< 10
Cc1ccc(-c2nc3ccc(Cl)cc3c(=O)n2NC(=O)CN)cc1	< 10
Cc1ccc(-c2nc3ccc(Cl)cc3c(=O)n2NC(=O)CNN)cc1	40

test system: ACHN; experiment: Growth inhibition of human ACHN cells at 10 uM after 48 hrs by SRB assay; assay type: functional; details: read-out: GI; outline: as §1

SMILES	inhibition of growth at 10 µM [%]
Cc1ccc(C(=O)Nc2ccc(Cl)cc2C(=O)NCc2ccccc2)cc1	14
Cc1ccc(C(=O)Nc2ccc(Cl)cc2C(=O)Nc2ccccn2)cc1	< 10
Cc1ccc(-c2nc3ccc(Cl)cc3c(=O)n2NC(=O)CN)cc1	14
Cc1ccc(-c2nc3ccc(Cl)cc3c(=O)n2NC(=O)CNN)cc1	42

test system: not listed separately; experiment: Growth inhibition of human EKVX cells at 10 uM after 48 hrs by SRB assay; assay type: functional; details: read-out: GI; outline: as §2

SMILES	inhibition of growth at 10 µM [%]
Cc1ccc(C(=O)Nc2ccc(Cl)cc2C(=O)NCc2ccccc2)cc1	20
Cc1ccc(C(=O)Nc2ccc(Cl)cc2C(=O)Nc2ccccn2)cc1	12
Cc1ccc(-c2nc3ccc(Cl)cc3c(=O)n2NC(=O)CN)cc1	22
Cc1ccc(-c2nc3ccc(Cl)cc3c(=O)n2NC(=O)CNN)cc1	34

test system: NCI-H23; experiment: Growth inhibition of human NCI-H23 cells at 10 uM after 48 hrs by SRB assay; assay type: functional; details: NCI-H23, 48 h, read-out: GI; outline: as §2

SMILES	inhibition of growth at 10 µM [%]
Cc1ccc(C(=O)Nc2ccc(Cl)cc2C(=O)NCc2ccccc2)cc1	< 10
Cc1ccc(C(=O)Nc2ccc(Cl)cc2C(=O)Nc2ccccn2)cc1	< 10
Cc1ccc(-c2nc3ccc(Cl)cc3c(=O)n2NC(=O)CN)cc1	< 10
Cc1ccc(-c2nc3ccc(Cl)cc3c(=O)n2NC(=O)CNN)cc1	13

test system: HOP-62; experiment: Growth inhibition of human HOP62 cells at 10 uM after 48 hrs by SRB assay; assay type: functional; details: HOP-62, 48 h, read-out: GI; outline: as §2

SMILES	inhibition of growth at 10 µM [%]
Cc1ccc(C(=O)Nc2ccc(Cl)cc2C(=O)NCc2ccccc2)cc1	12
Cc1ccc(C(=O)Nc2ccc(Cl)cc2C(=O)Nc2ccccn2)cc1	< 10
Cc1ccc(-c2nc3ccc(Cl)cc3c(=O)n2NC(=O)CN)cc1	15
Cc1ccc(-c2nc3ccc(Cl)cc3c(=O)n2NC(=O)CNN)cc1	83
